PMC11864002 (Journal of Enzyme Inhibition and Medicinal Chemistry, 2025)
Numbering of substitutions follows the chain as printed. Where “and” joins values, the source holds several entries; their conditions need not be identical. Identical values can stand only once.

How the values were obtained:
[1] = tested on: COS-7 cells; conditions: transiently expressed in COS-7 cells, substrate MU-α-D-Glc; cited from earlier work
[2] = Melting temperature of the enzymes by differential scanning fluorimetry; format: physicochemical; conditions: for Tm: DSF
Summary of the method: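 Recombinant human GAA (2.5 µg) with SYPRO Orange in 150 mM NaCl plus 50 mM sodium phosphate pH 7.4 or 50 mM sodium acetate, in triplicate. Scanned 25–95 °C in 1 °C increments every 1 min. Fluorescence normalised to each scan's maximum. Tm derived per Niesen by curve fitting.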

[3] = biological target: T1, MalA wild-type (Saccharolobus solfataricus, UniProt D0KQM8); assay: IC50 determination on pNP-α-D-Glc, MalA wild-type; format: biochemical, Saccharolobus solfataricus 98/2
T1 sequence (D0KQM8 1-700): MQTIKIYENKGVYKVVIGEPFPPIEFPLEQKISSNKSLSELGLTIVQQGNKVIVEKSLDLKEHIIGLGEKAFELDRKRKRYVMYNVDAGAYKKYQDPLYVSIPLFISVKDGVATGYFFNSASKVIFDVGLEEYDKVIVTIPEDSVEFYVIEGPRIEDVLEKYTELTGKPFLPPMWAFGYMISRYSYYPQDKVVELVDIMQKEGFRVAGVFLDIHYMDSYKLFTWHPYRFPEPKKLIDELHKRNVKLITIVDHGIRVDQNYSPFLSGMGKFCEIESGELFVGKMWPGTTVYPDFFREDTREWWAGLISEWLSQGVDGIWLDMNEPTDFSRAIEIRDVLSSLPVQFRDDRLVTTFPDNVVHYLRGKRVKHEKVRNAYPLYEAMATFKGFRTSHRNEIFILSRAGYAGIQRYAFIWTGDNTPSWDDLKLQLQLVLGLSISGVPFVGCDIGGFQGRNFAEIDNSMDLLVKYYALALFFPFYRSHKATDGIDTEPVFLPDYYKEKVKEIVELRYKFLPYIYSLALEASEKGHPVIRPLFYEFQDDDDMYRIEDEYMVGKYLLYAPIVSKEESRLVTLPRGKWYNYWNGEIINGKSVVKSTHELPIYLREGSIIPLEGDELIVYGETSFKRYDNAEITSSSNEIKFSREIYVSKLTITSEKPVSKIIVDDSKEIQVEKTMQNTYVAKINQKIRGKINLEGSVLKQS
Summary of the method: (§1)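 Standard assay: 10 mM pNP-α-D-Glc in 100 mM sodium citrate pH 5.0, 85 °C, 2 min. Enzyme per reaction: WT 0.9 µg, R400H 26 µg, R400G 45 µg. Stopped on ice with sodium carbonate pH 10.2; A420 read at room temperature. Inhibitor ranges: 1-DNJ up to 5 mM, acarbose up to 9 mM, NB-DNJ up to 1 mM.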

[4] = biological target: T2, MalA R400H (Saccharolobus solfataricus, UniProt D0KQM8, R400H); assay: IC50 determination on pNP-α-D-Glc, MalA R400H; format: biochemical, Saccharolobus solfataricus 98/2
T2 sequence (D0KQM8 1-700 R400H): T1 sequence (D0KQM8 1-700) with R400H
Summary of the method: as §1

[5] = biological target: T3, MalA R400G (Saccharolobus solfataricus, UniProt D0KQM8, R400G); assay: IC50 determination on pNP-α-D-Glc, MalA R400G; format: biochemical, Saccharolobus solfataricus 98/2
T3 sequence (D0KQM8 1-700 R400G): T1 sequence (D0KQM8 1-700) with R400G
Summary of the method: as §1

[6] = biological target: T1, MalA wild-type; assay: Inhibition kinetics; format: biochemical, Saccharolobus solfataricus 98/2
[7] = biological target: T2, MalA R400H; assay: Inhibition kinetics; format: biochemical, Saccharolobus solfataricus 98/2
Summary of the method: (§2)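 Inhibition kinetics at 85 °C under the standard pNP-α-D-Glc assay (100 mM sodium citrate pH 5.0; stopped with sodium carbonate, A420). Enzyme per reaction: R400H 26 µg, R400G 45 µg, wild type 0.9 µg. Inhibitor ranges: 1-DNJ 0.02–25.0 µM, acarbose 10.0–500 µM, NB-DNJ 0.5–25.0 µM.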

[8] = biological target: T3, MalA R400G; assay: Inhibition kinetics; format: biochemical, Saccharolobus solfataricus 98/2
Summary of the method: as §2

[9] = biological target: T4, MalA WT (Saccharolobus solfataricus, UniProt D0KQM8); assay: Differential scanning fluorimetry with inhibitors/NAC, MalA WT; format: binding, Saccharolobus solfataricus 98/2
T4 sequence (D0KQM8 1-700): T1 sequence (D0KQM8 1-700)
Summary of the method: (§3)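 His-tagged MalA (WT, R400G or R400H) was expressed in E. coli BL21(DE3) RIL, heat-fractionated at 70 °C and Ni-purified. Each enzyme ([…]) was mixed with SYPRO Orange in 0.2 M sodium citrate pH 5.0, sodium phosphate pH 7.0 or sodium borate pH 8.5, in triplicate. Held 10 min at 25 °C, scanned 25–95 °C ([…]), then held 10 min. Ligands: 1-DNJ or NB-DNJ 0.1/0.8 mM, acarbose 0.4/1.0 mM, NAC 10/30 mM. Tm fitted on normalised fluorescence; SD from […] replicates.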

[10] = biological target: T2, MalA R400H; assay: Differential scanning fluorimetry with inhibitors/NAC, MalA R400H; format: binding, Saccharolobus solfataricus 98/2
Summary of the method: as §3

[11] = biological target: T3, MalA R400G; assay: Differential scanning fluorimetry with inhibitors/NAC, MalA R400G; format: binding, Saccharolobus solfataricus 98/2
Summary of the method: as §3

[12] = tested on: recombinant GAA; conditions: cited from earlier work
[13] = tested on: α-glucosidase from rice; assay: Differential scanning fluorimetry with NAC, α-glucosidase from rice; format: binding; conditions: GH31 GAA from rice, Figure S7
Summary of the method: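 Rice α-glucosidase (type V, 2.5 µg) in 0.2 M sodium borate pH 8.0 with SYPRO Orange, in triplicate, with NAC present. Thermal scan 25–95 °C in 1 °C increments every 0.5 min. Fluorescence normalised to each scan's maximum. Tm calculated per Niesen by curve fitting.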

[14] = tested on: recombinant GAA; conditions: 10 mM NAC; cited from earlier work

R600H: pathogenic human GAA mutant transiently expressed in COS-7 cells
activity compared to GAA wild-type [1]: less than 2%

recombinant GAA: recombinant human lysosomal acid α-glucosidase
Tm ([2]; pH 4.0): 53.7 ± 0.2 °C | Tm ([2]; pH 7.4): 47.9 ± 0.7 °C | Tm difference, less than MalA WT at pH 8.5 ([2]; GAA at pH 4.0): 23.3 °C | Tm difference, less than MalA WT at pH 8.5 ([2]; GAA at pH 7.4): 29.1 °C

CCCCN1C[C@H](O)[C@@H](O)[C@H](O)[C@H]1CO [NB-DNJ, N-butyldeoxynojirimycin]
IC50 [3]: 1.7 ± 0.2 µM | IC50 [4]: 5.7 ± 0.21 µM | IC50 [5]: 55 ± 6.62 µM | Ki [6]: 0.13 µM | Ki [7]: 0.7 µM | Ki fold higher than WT ([7]; R400H vs MalA WT): 5.4 fold | Ki [8]: 0.13 µM | Tm MalA WT ([9]; 0.1 mM inhibitor): 86 ± 0.7 °C | Tm MalA WT ([9]; 0.8 mM inhibitor): 85.1 ± 0.6 °C | Tm MalA R400H ([10]; 0.1 mM inhibitor): 64.7 ± 0.4 °C | Tm MalA R400H ([10]; 0.8 mM inhibitor): 61.7 ± 0.1 °C | Tm MalA R400G ([11]; 0.1 mM inhibitor): 65.6 ± 0.2 °C | Tm MalA R400G ([11]; 0.8 mM inhibitor): 63.5 ± 0.1 °C | IC50 [12]: 158 µM

OC[C@H]1NC[C@H](O)[C@@H](O)[C@@H]1O [1-DNJ, 1-deoxynojirimycin]
IC50 [3]: 0.1 ± 0.01 µM | IC50 [4]: 30 ± 2.3 µM | IC50 [5]: 224 ± 41 µM | Ki [6]: 0.009 µM | Ki [7]: 2.2 µM | Ki [8]: 1.4 µM | Tm MalA WT ([9]; 0.1 mM inhibitor): 84.1 ± 0.5 °C | Tm MalA WT ([9]; 0.8 mM inhibitor): 87.1 ± 0.3 °C | Tm MalA R400H ([10]; 0.1 mM inhibitor): 65.5 ± 0.2 °C | Tm MalA R400H ([10]; 0.8 mM inhibitor): 64.1 ± 0.1 °C | Tm MalA R400G ([11]; 0.1 mM inhibitor): 66.4 ± 0.2 °C | Tm MalA R400G ([11]; 0.8 mM inhibitor): 67.5 ± 0.3 °C | IC50 [12]: 20 µM

CC(=O)N[C@@H](CS)C(=O)O [NAC, N-acetylcysteine]
Tm MalA WT ([9]; 10 mM NAC): 75.8 ± 0.86 °C | Tm MalA WT ([9]; 30 mM NAC): 79.6 ± 0.54 °C | Tm MalA R400H ([10]; 10 mM NAC): 64.9 ± 0.03 °C | Tm MalA R400H ([10]; 30 mM NAC): 67.7 ± 0.13 °C | Tm MalA R400G ([11]; 10 mM NAC): 65.5 ± 0.04 °C | Tm MalA R400G ([11]; 30 mM NAC): 67.3 ± 0.11 °C | stabilising effect [13]: no stabilising effect | increase of Tm [14]: 10.5 ± 0.5 °C and 10.5 °C

C[C@H]1O[C@H](O[C@H]2[C@H](O)[C@@H](O)[C@@H](O[C@H]3[C@H](O)[C@@H](O)C(O)O[C@@H]3CO)O[C@@H]2CO)[C@H](O)[C@@H](O)[C@@H]1N[C@H]1C=C(CO)[C@@H](O)[C@H](O)[C@H]1O (some centres unmarked) [Acarbose, acarbose]
IC50 [3]: 20.2 ± 0.9 µM | IC50 [4]: 830 ± 91.5 µM | IC50 [5]: 912 ± 67.5 µM | Ki [6]: 0.98 µM | Ki [7]: 72 µM | Ki [8]: 23 µM | Tm MalA WT ([9]; 0.4 mM inhibitor): 79.1 ± 0.9 °C | ΔTm ([9]; 0.4 mM inhibitor, vs no inhibitor): +2.0 °C | Tm MalA WT ([9]; 1.0 mM inhibitor): 79.8 ± 0.7 °C | Tm MalA R400H ([10]; 0.4 mM inhibitor): 64.2 ± 0.1 °C | Tm MalA R400H ([10]; 1.0 mM inhibitor): 64.2 ± 0.2 °C | Tm MalA R400G ([11]; 0.4 mM inhibitor): 65 ± 0.04 °C | Tm MalA R400G ([11]; 1.0 mM inhibitor): 65 ± 0.1 °C
